Screening results (PubChem BioAssay)
FLuc act counter = affects firefly luciferase, flagging false hits in luciferase stimulation screens; ATPlite luciferase biochemical, luminescence, 10 min; 0 = ATP-free wells, 1 = DMSO control; activation factor at 10 µM; 200,000 tested, under 10 active; AID 1027;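 active = luciferase activation factor, scaled between plate controls, of at least 2 with compound at 10 µM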
Target sequence (P08659 whole entry, looked up): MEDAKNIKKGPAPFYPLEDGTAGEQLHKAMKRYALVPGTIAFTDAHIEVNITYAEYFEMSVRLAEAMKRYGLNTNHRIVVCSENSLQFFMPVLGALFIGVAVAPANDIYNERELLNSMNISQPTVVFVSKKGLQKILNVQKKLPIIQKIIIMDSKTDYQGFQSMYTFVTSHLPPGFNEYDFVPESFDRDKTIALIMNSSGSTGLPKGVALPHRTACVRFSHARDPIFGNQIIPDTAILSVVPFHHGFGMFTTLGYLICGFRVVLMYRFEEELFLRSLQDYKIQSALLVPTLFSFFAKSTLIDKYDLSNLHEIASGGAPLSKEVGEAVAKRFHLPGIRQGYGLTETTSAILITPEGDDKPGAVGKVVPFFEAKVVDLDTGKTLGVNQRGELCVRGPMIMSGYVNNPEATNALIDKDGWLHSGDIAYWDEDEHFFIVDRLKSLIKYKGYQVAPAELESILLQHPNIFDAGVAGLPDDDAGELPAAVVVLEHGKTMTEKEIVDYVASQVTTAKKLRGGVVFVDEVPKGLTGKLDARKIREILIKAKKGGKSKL
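System: luciferase plus luciferin reagent, cell-free; medium: PBS as buffer for the ATP substrate; dosing: test compounds dosed from 2 mM stocks in 100% DMSO; timing: 10 min post-reagent at room temperature; measured by: luminescence measurement of luciferase light output; evaluation: luciferase activation, seen as luminescence increase over controls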
STAT1 activator = STAT1 signaling activation. NIH 3T3 STAT1-luciferase reporter, IFN-gamma, luminescence; 100% = IFN-gamma alone, no compound. hit rate 2.6% among 200,000. activation (% of control), % at 5.5 µM;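 active = activation above the screen-wide mean activation plus 3 SD, cut at about 130% in these data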;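 also: raw ratio to IFN-gamma control signal so 100% means no change and 0% no light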
Rad51 HR inh = blocks human Rad51 in homologous recombination | inhibition, % at 10 µM | hit rate 0.085% among 200,000 | Q06609 | hRad51 DNA strand exchange, fluorescence dequenching | AID 1385;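 active = inhibition above 40% at the single screening dose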;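 also: 0% = DMSO control wells and 100% = blanks with heterologous ssDNA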
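Assay system: Human Rad51 nucleoprotein filaments preassembled on unlabelled ssDNA | Reagent: Donor/quencher-labelled 47-bp dsDNA substrate | Doses: One concentration, 10 µM final | Times: 37 °C 15-min filament assembly, 30-min compound preincubation, 15-min exchange | Technique: Fluorescein emission 520 nm, excitation 485 nm | Benchmarks: Plate control and blank wells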
NF-kB expr up = NF-kB expression increase, human neuronal cells; NF-kB reporter expression; hits give high values; hit rate 1.6% among 190,000; fold change at 12.5 µM; AID 1239; in the data active = fold change above about 3.3
APP 5'UTR act = APP 5'UTR luciferase reporter activation; SH-SY5Y APP 5'UTR luciferase reporter, luminescence; zero percent = DMSO vehicle wells; activation, % at 2 µM; hit rate 1% among 190,000; AID 1276;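 active = activation above a set limit, based on mean plus 3 SD of controls, cut at about 140% in these data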
FLuc inh counter = counter-screen for luciferase assay inhibitors: firefly luciferase inhibition; P08659; ATPLite firefly luciferase biochemical luminescence, 10 min; inhibition, % at 10 µM; hit rate 1.5% among 200,000; AID 1006;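 active = inhibition above about 50% when tested at 10 µM, limit read from the data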
Numbers without * were called inactive. Rows were chosen to be rich in hits. Some 3.9% of all compounds tested hit in one or more screens of this group.

How did CCN(CC)c1ccc(/C=N/NC(=S)NC)c(O)c1 do in these assays?
FLuc act counter: 1; STAT1 activator: 117; NF-kB expr up: 5.9*; APP 5'UTR act: -13; FLuc inh counter: 4

Results for Cc1nc(NCc2ccco2)c2c(C)c(C)sc2n1 ?
FLuc act counter: 1.1; STAT1 activator: 193*; Rad51 HR inh: 1; NF-kB expr up: 1.3; APP 5'UTR act: -4; FLuc inh counter: -9

Results for Cc1ccc(NC(=O)Nc2ccccc2C(N)=O)cc1 ?
Rad51 HR inh: 7

What do the screens show for `Brc1ccc(-c2csc(/N=C/N3CCOCC3)n2)cc1`?
FLuc act counter: 1; STAT1 activator: 136*; Rad51 HR inh: 3; NF-kB expr up: 2; APP 5'UTR act: 53; FLuc inh counter: -5

How did COCc1nnc(NC(=O)c2sc3ccccc3c2Cl)s1 do in these assays?
FLuc act counter: 0.4; STAT1 activator: 101; Rad51 HR inh: -1; NF-kB expr up: 1.7; APP 5'UTR act: 11; FLuc inh counter: 63*

Results for O=C(Nc1ccc(F)c(Cl)c1)c1nsc(Cl)c1Cl ?
Rad51 HR inh: 16

Results for CCc1ccc(C(=O)/C=C/c2cnn(C)c2C)s1 ?
FLuc act counter: 0.1; STAT1 activator: 129*; Rad51 HR inh: 6; NF-kB expr up: 11*; APP 5'UTR act: 174*; FLuc inh counter: 86*

What do the screens show for `CCN(CC)c1ccc(/C=C2/C(=O)c3ccc(C(=O)O)cc3C2=O)cc1`?
FLuc act counter: 0.1; STAT1 activator: 130*; Rad51 HR inh: inactive; NF-kB expr up: 2.5; APP 5'UTR act: 7; FLuc inh counter: 92*

What do the screens show for `Clc1cccc(Cl)c1/C=C/c1nc2ccccc2[nH]1`?
FLuc act counter: 0.2; STAT1 activator: 143*; Rad51 HR inh: -2; NF-kB expr up: 7.2*; APP 5'UTR act: 164*; FLuc inh counter: 82*

How did COc1ccccc1N1CCN(Cc2ccc(O)c3ncccc23)CC1 do in these assays?
FLuc act counter: 1; STAT1 activator: 91; Rad51 HR inh: 4; NF-kB expr up: 7.2*; APP 5'UTR act: -90; FLuc inh counter: -4

What do the screens show for `Clc1cc2c(c(CSc3nc4ccccc4n4cccc34)c1)OCOC2`?
Rad51 HR inh: 3

What do the screens show for `CC1CN(CC(=O)Nc2ccc([N+](=O)[O-])cc2Br)CC(C)O1` (centres undefined)?
FLuc act counter: 1.1; STAT1 activator: 104; Rad51 HR inh: 5; NF-kB expr up: 1.1; APP 5'UTR act: 6; FLuc inh counter: -8

Results for O=C(Nc1ccccc1)c1ccc2ccccc2n1 ?
FLuc act counter: 0.5; STAT1 activator: 123; Rad51 HR inh: -2; NF-kB expr up: 6.6*; APP 5'UTR act: 179*; FLuc inh counter: 52*

Results for COc1cc(OC)cc(C(=O)Nc2nc3ccccc3[nH]2)c1 ?
FLuc act counter: 0.7; STAT1 activator: 131*; Rad51 HR inh: -1; NF-kB expr up: 1.9; APP 5'UTR act: 105; FLuc inh counter: 31

How did O=C(N/N=C/c1ccc[nH]1)c1ccncc1 do in these assays?
FLuc act counter: 1; STAT1 activator: 97; Rad51 HR inh: 2; NF-kB expr up: 1.1; APP 5'UTR act: -1; FLuc inh counter: -1

What do the screens show for `COCC(=O)n1nc(-c2ccccc2)nc1NCc1ccc(N(C)C)cc1`?
FLuc act counter: 1; STAT1 activator: 142*; Rad51 HR inh: 14; NF-kB expr up: 2.1; APP 5'UTR act: 52; FLuc inh counter: -4

What do the screens show for `CCO[C@H]1OC(C(=O)N2CCN(C)CC2)=C[C@@H](c2ccc(Br)cc2)[C@@H]1CCCO`?
FLuc act counter: 1; STAT1 activator: 99; Rad51 HR inh: 0; NF-kB expr up: 1; APP 5'UTR act: 1; FLuc inh counter: -4

How did C=CCNC(=S)N/N=C/c1ccc(C(F)(F)F)cc1 do in these assays?
FLuc act counter: 0.5; STAT1 activator: 97; Rad51 HR inh: 4; NF-kB expr up: 1.1; APP 5'UTR act: -1; FLuc inh counter: 52*

What do the screens show for `N#Cc1cccc(-n2nnnc2-c2ccc3c(c2)OCO3)c1`?
FLuc act counter: 1; STAT1 activator: 112; Rad51 HR inh: -1; NF-kB expr up: 3.5*; APP 5'UTR act: 28; FLuc inh counter: 0

How did CCOC(=O)Cn1cncc1-c1ccc([N+](=O)[O-])cc1 do in these assays?
FLuc act counter: 0.9; STAT1 activator: 130*; NF-kB expr up: 1.8; APP 5'UTR act: 6; FLuc inh counter: 9

Results for COc1cc(/C=C(\C#N)c2ccccn2)cc(OC)c1O ?
Rad51 HR inh: -48

What do the screens show for `O=C(O)C1CCC(=O)N1C(=O)OCc1ccccc1` (centres undefined)?
Rad51 HR inh: 5

Results for CCN1/C(=C\C(C)=O)Sc2ccc(OC)cc21 ?
FLuc act counter: 1; STAT1 activator: 108; Rad51 HR inh: 0; NF-kB expr up: 1.3; APP 5'UTR act: -23; FLuc inh counter: -2

What do the screens show for `CC(C)C(=O)c1cc2c(cc1NC(=O)c1ccccc1)OCCO2`?
FLuc act counter: 1.1; STAT1 activator: 97; Rad51 HR inh: -11; NF-kB expr up: 1.1; APP 5'UTR act: -3; FLuc inh counter: -7

How did OCCC1CN(Cc2cc3c(cc2Cl)OCO3)CCN1C1CCCC1 (centres undefined) do in these assays?
FLuc act counter: 1; STAT1 activator: 95; NF-kB expr up: 0.9; APP 5'UTR act: 10; FLuc inh counter: -1

Results for C/C(=C1/C(=O)N(c2ccc([N+](=O)[O-])cc2)N=C1c1ccccc1)N(C)C ?
FLuc act counter: 1.1; STAT1 activator: 108; NF-kB expr up: 0.97; APP 5'UTR act: 3; FLuc inh counter: -7

How did COc1ccc(NC(=O)c2oc3ccccc3c2NC(=O)c2ccc3c(c2)OCO3)cc1 do in these assays?
FLuc act counter: 0.9; STAT1 activator: 97; Rad51 HR inh: 0; NF-kB expr up: 0.48; APP 5'UTR act: -6; FLuc inh counter: 15

How did Cc1cc(C(=O)CSc2nncs2)c(C)n1Cc1ccco1 do in these assays?
FLuc act counter: 0.3; STAT1 activator: 67; Rad51 HR inh: 9; NF-kB expr up: 4.7*; APP 5'UTR act: 181*; FLuc inh counter: 74*

Results for O=C(O)CSc1nnc(-c2cccc(S(=O)(=O)N3CCOCC3)c2)n1-c1cccc(Cl)c1 ?
Rad51 HR inh: -5
